Measured values as given in ChEMBL document CHEMBL3124772, “Design, synthesis, and evaluation of conformationally restricted acetanilides as potent and selective β3 adrenergic receptor agonists for the treatment of overactive bladder” (J Med Chem, 2014).

Legend:
Cytochrome P450 3A4 = Cytochrome P450 3A4 (Homo sapiens, UniProt P08684); test: Inhibition of CYP3A4 in human liver microsomes assessed as testosterone 6beta-hydroxylation; type: ADME
[1] = Apparent permeability in MDCK2 cells; type: ADME, cell-based, Canis lupus familiaris, MDCK-II; conditions: dog, MDCK
[2] = Plasma clearance in Sprague-Dawley rat at 1 mg/kg, iv and 2 mg/kg, po; type: ADME, organism-based
Cytochrome P450 2C9 = Cytochrome P450 2C9 (Homo sapiens, UniProt P11712); test: Inhibition of CYP2C9 in human liver microsomes assessed as diclofenac alpha'-hydroxylation; type: ADME
[3] = target: Sodium channel protein type 5 subunit alpha (Homo sapiens, UniProt Q14524); test: Inhibition of human NaV1.5
[4] = target: T1, Beta-3 adrenergic receptor (Homo sapiens, UniProt P13945); test: Agonist activity at human beta-3 adrenergic receptor expressed in CHO cells assessed as increase in intracellular cAMP accumulation at 10^-10 to 10^-5 M after 30 mins by time-resolved fluorescence assay relative to R-(-)isoproterenol; type: functional, cell-based
How it was run: (§1)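 CHO cells stably transfected with cloned β3-AR, harvested after 3 days subculture with enzyme-free dissociation, 6000 cells in HBSS with 5 mM HEPES, 0.1% BSA and 0.6 mM IBMX. Ligand at 10⁻¹⁰ to 10⁻⁵ M final, 30 min room temperature with labeled cAMP antibody; LANCE TR-FRET read after 1 h detection, cAMP from standard curve.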

[5] = target: Beta-1 adrenergic receptor (Homo sapiens, UniProt P08588); test: Displacement of [125I]-cyanopindolol from recombinant human beta-1 adrenergic receptor expressed in CHO cell membranes after 1 hr by scintillation counting analysis
[6] = (§2) Fraction unbound in Sprague-Dawley rat plasma at 1 mg/kg, iv and 2 mg/kg, po; type: ADME, organism-based; conditions: Sprague-Dawley, plasma
[7] = target: Voltage-dependent L-type calcium channel subunit alpha-1C (Homo sapiens, UniProt Q13936); test: Displacement of [3H]-diltiazem from human CaV1.2
[8] = Intrinsic clearance in rat liver microsomes; type: ADME; conditions: read-out: CLH
[9] = target: Beta-2 adrenergic receptor (Homo sapiens, UniProt P07550); test: Displacement of [125I]-cyanopindolol from recombinant human beta-2 adrenergic receptor expressed in CHO cell membranes after 1 hr by scintillation counting analysis
[10] = target: Sodium-dependent serotonin transporter (Homo sapiens, UniProt P31645); test: Inhibition of human SERT expressed in HEK293 cells incubated for 30 mins prior to fluorescent substrate addition measured after 30 mins by fluorescent dye uptake assay; type: cell-based
How it was run: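 HEK293 stably expressing human SERT, 20000 cells/well plated overnight at 37 °C, then in HBSS with 20 mM HEPES and 0.1% BSA. Compound added from 100× DMSO stock, 30 min at 37 °C, then fluorescent transporter substrate for 30 more min. Fluorescence read at 440/520 nm, normalized to DMSO (0%) and 10 μM fluoxetine (100%), four-parameter fit for IC50.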

[11] = Half life in Sprague-Dawley rat at 1 mg/kg, iv and 2 mg/kg, po; type: ADME, organism-based; conditions: in vivo
Cytochrome P450 2D6 = Cytochrome P450 2D6 (Homo sapiens, UniProt P10635); test: Inhibition of CYP2D6 in human liver microsomes assessed as dextromethorphan O-demethylation; type: ADME
[12] = target: T1, Beta-3 adrenergic receptor; test: Agonist activity at human beta-3 adrenergic receptor expressed in CHO cells assessed as increase in intracellular cAMP accumulation after 30 mins by time-resolved fluorescence assay; type: functional, cell-based; how it was run: as §1
[13] = Oral bioavailability in Sprague-Dawley rat at 2 mg/kg; type: ADME, organism-based; conditions: in vivo
[14] = target: Beta-3 adrenergic receptor (Macaca mulatta, UniProt Q28524); test: Agonist activity at rhesus monkey beta-3 adrenergic receptor expressed in CHO cells assessed as increase in intracellular cAMP accumulation after 30 mins by time-resolved fluorescence assay; type: functional, cell-based; how it was run: as §1
[15] = target: Beta-3 adrenergic receptor (Rattus norvegicus) (UniProt P26255); test: Agonist activity at rat beta-3 adrenergic receptor expressed in CHO cells assessed as increase in intracellular cAMP accumulation at 10^-10 to 10^-5 M after 30 mins by time-resolved fluorescence assay relative to R-(-)isoproterenol; type: functional, cell-based; how it was run: as §1
[16] = target: Beta-3 adrenergic receptor (Canis lupus familiaris) (UniProt O02662); test: Agonist activity at dog beta-3 adrenergic receptor expressed in CHO cells assessed as increase in intracellular cAMP accumulation at 10^-10 to 10^-5 M after 30 mins by time-resolved fluorescence assay relative to R-(-)isoproterenol; type: functional, cell-based; how it was run: as §1
[17] = target: Beta-3 adrenergic receptor (Rattus norvegicus, UniProt P26255); test: Agonist activity at rat beta-3 adrenergic receptor expressed in CHO cells assessed as increase in intracellular cAMP accumulation after 30 mins by time-resolved fluorescence assay; type: functional, cell-based; how it was run: as §1
[18] = target: Voltage-gated inwardly rectifying potassium channel KCNH2 (Homo sapiens, UniProt Q12809); test: Inhibition of human ERG
[19] = target: Beta-3 adrenergic receptor (Canis lupus familiaris, UniProt O02662); test: Agonist activity at dog beta-3 adrenergic receptor expressed in CHO cells assessed as increase in intracellular cAMP accumulation after 30 mins by time-resolved fluorescence assay; type: functional, cell-based; how it was run: as §1
[20] = target: Beta-3 adrenergic receptor (Macaca mulatta) (UniProt Q28524); test: Agonist activity at rhesus monkey beta-3 adrenergic receptor expressed in CHO cells assessed as increase in intracellular cAMP accumulation at 10^-10 to 10^-5 M after 30 mins by time-resolved fluorescence assay relative to R-(-)isoproterenol; type: functional, cell-based; how it was run: as §1
Homo sapiens = species on record: Homo sapiens; test: Selectivity ratio of IC50 for human SERT to EC50 for human beta-3 adrenergic receptor
Plasma = test: as §2; type: ADME, organism-based; conditions: in vivo, BLD = below limit of detection

Sequence of Cytochrome P450 3A4 (P08684 whole entry): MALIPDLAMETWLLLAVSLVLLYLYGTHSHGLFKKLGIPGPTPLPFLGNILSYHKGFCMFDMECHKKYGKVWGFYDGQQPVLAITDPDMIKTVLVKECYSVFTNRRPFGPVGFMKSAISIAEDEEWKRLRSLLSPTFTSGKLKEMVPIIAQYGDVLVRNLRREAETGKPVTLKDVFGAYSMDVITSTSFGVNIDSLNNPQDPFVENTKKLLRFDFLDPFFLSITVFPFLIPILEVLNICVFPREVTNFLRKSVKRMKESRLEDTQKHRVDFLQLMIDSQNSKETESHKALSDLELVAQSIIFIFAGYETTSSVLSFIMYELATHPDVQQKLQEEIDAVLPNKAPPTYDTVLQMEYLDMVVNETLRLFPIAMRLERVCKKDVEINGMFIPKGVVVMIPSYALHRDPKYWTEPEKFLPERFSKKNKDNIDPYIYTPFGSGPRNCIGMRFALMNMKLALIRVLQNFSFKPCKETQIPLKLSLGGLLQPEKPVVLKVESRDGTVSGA
Sequence of Voltage-gated inwardly rectifying potassium channel KCNH2 (Q12809 whole entry): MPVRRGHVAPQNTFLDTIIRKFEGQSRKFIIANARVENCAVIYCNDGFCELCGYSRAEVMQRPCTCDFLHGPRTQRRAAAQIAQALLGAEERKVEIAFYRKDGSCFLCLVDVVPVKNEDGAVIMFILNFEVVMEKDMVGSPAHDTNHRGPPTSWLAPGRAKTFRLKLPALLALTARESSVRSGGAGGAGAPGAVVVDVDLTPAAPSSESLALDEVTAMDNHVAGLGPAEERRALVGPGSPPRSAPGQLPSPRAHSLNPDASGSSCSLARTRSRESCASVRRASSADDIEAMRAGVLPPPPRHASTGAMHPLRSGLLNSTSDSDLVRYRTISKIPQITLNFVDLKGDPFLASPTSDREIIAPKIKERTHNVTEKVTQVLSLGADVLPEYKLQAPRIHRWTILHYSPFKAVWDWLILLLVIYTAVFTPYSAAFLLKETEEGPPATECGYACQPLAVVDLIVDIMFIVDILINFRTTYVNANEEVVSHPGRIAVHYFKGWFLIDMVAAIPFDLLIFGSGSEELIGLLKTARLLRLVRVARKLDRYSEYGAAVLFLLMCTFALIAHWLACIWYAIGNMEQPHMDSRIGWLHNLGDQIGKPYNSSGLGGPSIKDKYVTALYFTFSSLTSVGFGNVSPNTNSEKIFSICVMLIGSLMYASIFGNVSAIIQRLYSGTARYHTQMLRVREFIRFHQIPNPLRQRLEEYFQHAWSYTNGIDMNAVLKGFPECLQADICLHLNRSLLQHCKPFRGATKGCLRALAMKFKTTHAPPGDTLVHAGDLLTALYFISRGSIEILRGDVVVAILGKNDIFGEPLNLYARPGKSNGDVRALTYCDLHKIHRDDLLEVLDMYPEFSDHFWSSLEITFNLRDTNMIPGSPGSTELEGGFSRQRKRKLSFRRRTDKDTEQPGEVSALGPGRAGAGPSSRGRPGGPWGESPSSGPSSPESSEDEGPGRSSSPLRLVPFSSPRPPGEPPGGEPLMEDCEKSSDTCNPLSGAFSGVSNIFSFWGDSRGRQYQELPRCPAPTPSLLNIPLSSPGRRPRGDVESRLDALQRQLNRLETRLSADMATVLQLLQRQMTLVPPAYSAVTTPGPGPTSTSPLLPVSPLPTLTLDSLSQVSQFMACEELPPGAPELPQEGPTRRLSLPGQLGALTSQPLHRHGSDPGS
Sequence of Beta-1 adrenergic receptor (P08588 whole entry): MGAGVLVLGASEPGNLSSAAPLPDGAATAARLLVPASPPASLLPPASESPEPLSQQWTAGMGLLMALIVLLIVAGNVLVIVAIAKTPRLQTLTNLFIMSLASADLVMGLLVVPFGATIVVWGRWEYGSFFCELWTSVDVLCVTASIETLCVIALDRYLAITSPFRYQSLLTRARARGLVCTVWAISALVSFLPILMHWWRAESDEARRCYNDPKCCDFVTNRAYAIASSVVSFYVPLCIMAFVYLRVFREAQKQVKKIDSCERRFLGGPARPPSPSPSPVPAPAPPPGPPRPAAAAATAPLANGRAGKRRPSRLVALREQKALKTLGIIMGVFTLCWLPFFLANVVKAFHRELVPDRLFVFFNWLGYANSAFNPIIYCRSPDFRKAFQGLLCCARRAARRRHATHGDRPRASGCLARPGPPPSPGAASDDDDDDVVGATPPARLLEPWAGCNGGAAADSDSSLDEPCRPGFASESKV
Sequence of Cytochrome P450 2D6 (P10635 whole entry): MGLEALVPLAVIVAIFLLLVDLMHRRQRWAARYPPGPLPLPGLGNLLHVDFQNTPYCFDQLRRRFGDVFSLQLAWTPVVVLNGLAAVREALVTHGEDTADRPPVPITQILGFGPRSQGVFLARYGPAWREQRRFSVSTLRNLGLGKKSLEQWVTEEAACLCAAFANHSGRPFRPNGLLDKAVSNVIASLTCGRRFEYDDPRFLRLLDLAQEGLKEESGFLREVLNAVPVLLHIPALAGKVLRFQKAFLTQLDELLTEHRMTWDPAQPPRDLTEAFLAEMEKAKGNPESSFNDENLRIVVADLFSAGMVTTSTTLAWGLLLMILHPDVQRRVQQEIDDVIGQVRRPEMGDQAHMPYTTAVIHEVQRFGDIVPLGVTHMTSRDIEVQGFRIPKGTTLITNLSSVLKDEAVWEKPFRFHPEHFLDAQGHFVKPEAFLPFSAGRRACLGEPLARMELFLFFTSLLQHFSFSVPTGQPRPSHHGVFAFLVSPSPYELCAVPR
Sequence of Voltage-dependent L-type calcium channel subunit alpha-1C (Q13936 whole entry): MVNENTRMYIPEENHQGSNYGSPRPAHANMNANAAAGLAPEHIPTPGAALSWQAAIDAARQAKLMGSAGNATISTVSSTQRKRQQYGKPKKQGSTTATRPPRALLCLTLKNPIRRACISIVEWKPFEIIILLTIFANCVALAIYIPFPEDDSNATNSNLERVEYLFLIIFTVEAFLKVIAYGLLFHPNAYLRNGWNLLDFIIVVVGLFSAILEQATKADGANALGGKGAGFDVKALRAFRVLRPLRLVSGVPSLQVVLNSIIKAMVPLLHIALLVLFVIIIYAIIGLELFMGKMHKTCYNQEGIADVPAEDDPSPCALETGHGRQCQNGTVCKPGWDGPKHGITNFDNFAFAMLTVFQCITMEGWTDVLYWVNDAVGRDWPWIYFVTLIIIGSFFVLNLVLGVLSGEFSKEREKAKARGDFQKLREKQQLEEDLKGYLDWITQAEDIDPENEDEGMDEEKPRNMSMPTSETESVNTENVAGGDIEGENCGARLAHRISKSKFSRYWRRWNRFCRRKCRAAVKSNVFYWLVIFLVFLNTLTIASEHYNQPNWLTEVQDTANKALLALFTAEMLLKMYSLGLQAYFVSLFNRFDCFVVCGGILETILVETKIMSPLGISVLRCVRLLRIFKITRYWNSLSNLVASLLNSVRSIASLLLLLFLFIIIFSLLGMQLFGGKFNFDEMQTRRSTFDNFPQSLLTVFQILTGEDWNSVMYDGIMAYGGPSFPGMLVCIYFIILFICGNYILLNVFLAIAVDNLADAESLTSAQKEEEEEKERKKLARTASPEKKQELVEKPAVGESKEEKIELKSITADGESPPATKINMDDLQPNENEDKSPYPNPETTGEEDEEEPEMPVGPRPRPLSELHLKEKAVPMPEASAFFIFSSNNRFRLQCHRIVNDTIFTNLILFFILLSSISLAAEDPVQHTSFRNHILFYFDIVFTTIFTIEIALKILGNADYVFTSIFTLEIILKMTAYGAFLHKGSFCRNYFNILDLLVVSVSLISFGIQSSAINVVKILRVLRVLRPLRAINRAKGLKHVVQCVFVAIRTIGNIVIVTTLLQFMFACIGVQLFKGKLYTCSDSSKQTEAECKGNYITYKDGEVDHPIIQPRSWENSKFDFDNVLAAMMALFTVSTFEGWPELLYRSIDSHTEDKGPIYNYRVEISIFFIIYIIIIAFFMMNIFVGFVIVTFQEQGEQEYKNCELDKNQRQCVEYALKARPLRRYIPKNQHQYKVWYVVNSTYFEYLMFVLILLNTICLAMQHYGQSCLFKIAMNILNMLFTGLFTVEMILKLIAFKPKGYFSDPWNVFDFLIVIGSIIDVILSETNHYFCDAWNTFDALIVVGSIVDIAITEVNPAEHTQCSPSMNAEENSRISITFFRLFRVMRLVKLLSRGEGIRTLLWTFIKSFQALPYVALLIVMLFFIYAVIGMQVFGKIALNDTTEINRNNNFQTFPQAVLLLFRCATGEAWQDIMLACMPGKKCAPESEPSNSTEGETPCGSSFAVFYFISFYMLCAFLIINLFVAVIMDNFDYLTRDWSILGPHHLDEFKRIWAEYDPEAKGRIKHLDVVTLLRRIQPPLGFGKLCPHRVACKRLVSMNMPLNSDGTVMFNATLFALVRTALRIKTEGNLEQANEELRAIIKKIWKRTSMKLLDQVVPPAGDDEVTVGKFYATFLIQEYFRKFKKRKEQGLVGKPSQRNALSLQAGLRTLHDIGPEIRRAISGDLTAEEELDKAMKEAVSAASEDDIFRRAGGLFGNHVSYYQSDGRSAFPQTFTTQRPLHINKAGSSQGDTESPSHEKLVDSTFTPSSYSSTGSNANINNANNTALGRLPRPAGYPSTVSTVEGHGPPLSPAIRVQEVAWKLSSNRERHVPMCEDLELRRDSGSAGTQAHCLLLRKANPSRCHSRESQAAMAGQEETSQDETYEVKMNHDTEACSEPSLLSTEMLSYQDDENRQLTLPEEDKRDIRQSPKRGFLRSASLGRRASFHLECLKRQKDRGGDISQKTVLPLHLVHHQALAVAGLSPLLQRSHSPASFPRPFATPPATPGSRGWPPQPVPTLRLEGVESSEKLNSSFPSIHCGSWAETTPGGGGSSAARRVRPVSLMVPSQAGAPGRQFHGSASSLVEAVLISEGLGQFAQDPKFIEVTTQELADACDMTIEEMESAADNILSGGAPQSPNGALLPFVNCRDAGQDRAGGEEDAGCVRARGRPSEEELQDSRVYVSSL

Row | clearance [2] [mL/min/kg] | Activity [4] [%] | IC50 [5] [µM] | IC50 [9] [µM] | half-life [11] [h] | EC50 [12] [pM] | SMILES | other results
1 | 11 | 92 | > 20 | > 20 | 8 | – | Nc1nc(CC(=O)Nc2ccc(C[C@@H]3CCC([C@H](O)c4ccccc4)N3)cc2)cs1 (single isomer, unassigned) | IC50 (Cytochrome P450 3A4): > 100 µM; Papp [1]: 5 ×10⁻⁶ cm/s; IC50 (Cytochrome P450 2C9): > 100 µM; IC50 [3]: > 30 µM; fraction unbound [6]: 0.06; IC50 [7]: 8.2 µM; CLint scaled [8]: 38 mL/min/kg; IC50 [10]: 1.61 µM; IC50 (Cytochrome P450 2D6): 2.2 µM
2 | 185 | 103 | > 20 | > 20 | 3 | 210 | Nc1nc2c(s1)CCC[C@H]2C(=O)Nc1ccc(C[C@@H]2CC[C@H]([C@H](O)c3ccccc3)N2)cc1 | Papp [1]: 5 ×10⁻⁶ cm/s; bioavailability [13]: 0%; fraction unbound [6]: 0.14; CLint scaled [8]: 63 mL/min/kg
3 | – | 85 | > 20 | > 20 | – | 1600 | CC(C)[C@@H](C(=O)Nc1ccc(C[C@@H]2CC[C@H]([C@H](O)c3ccccc3)N2)cc1)c1csc(N)n1 | –
4 | – | 91 | > 20 | > 20 | – | 44200 | Nc1nc2c(s1)CC[C@@H]2C(=O)Nc1ccc(C[C@@H]2CC[C@H]([C@H](O)c3ccccc3)N2)cc1 | –
5 | – | 37 | > 20 | > 20 | – | 1950 | CCc1nc2c(s1)CC[C@H]2C(=O)Nc1ccc(C[C@@H]2CC[C@H]([C@H](O)c3ccccc3)N2)cc1 | –
6 | – | 84 | > 20 | > 20 | – | 180 | C[C@@H](C(=O)Nc1ccc(C[C@@H]2CC[C@H]([C@H](O)c3ccccc3)N2)cc1)c1csc(N)n1 | –
7 | 50 | 91 | > 20 | > 20 | 4 | 150 | Nc1nc2c(s1)CC[C@H]2C(=O)Nc1ccc(C[C@@H]2CC[C@H]([C@H](O)c3ccccc3)N2)cc1 | IC50 (Cytochrome P450 3A4): 86 µM; EC50 [14]: 60 pM; Activity [15]: 100%; Papp [1]: 5 ×10⁻⁶ cm/s; IC50 (Cytochrome P450 2C9): > 100 µM; Activity [16]: 102%; IC50 [3]: 5.6 µM; bioavailability [13]: 6%; fraction unbound [6]: 0.18; IC50 [7]: > 30 µM; EC50 [17]: 0.0013 µM; IC50 [18]: 12.7 µM; CLint scaled [8]: 59 mL/min/kg; EC50 [19]: 0.00019 µM; IC50 [10]: 1.22 µM; Activity [20]: 78%; IC50 (Cytochrome P450 2D6): 18.3 µM
8 | 87 | 96 | > 20 | > 20 | 1 | 480 | Cc1nc2c(s1)CC[C@H]2C(=O)Nc1ccc(C[C@@H]2CC[C@H]([C@H](O)c3ccccc3)N2)cc1 | Papp [1]: 26 ×10⁻⁶ cm/s; bioavailability [13]: 6%; fraction unbound [6]: 0.05; CLint scaled [8]: 135 mL/min/kg
9 | – | 70 | > 20 | > 20 | – | 1860 | Nc1nc2c(s1)CCCC[C@H]2C(=O)Nc1ccc(C[C@@H]2CC[C@H]([C@H](O)c3ccccc3)N2)cc1 | –
10 | – | 94 | > 20 | > 20 | – | 40 | Nc1nc2c(s1)CC[C@H]2C(=O)Nc1ccc(C[C@@H]2CC[C@H]([C@H](O)c3cccc(F)c3)N2)cc1 | IC50 [18]: 4 µM
11 | – | 49 | > 20 | > 20 | – | 13600 | CCc1nc2c(s1)CC[C@H]2C(=O)Nc1ccc(C[C@@H]2CC[C@H]([C@H](O)c3cccnc3)N2)cc1 | –
12 | – | 72 | > 20 | > 20 | – | 76700 | O=C(Cn1cccn1)Nc1ccc(C[C@@H]2CC[C@H]([C@H](O)c3cccnc3)N2)cc1 | –
13 | 25 | 89 | > 20 | > 20 | 1 | 1150 | Cc1nc2c(s1)CC[C@H]2C(=O)Nc1ccc(C[C@@H]2CC[C@H]([C@H](O)c3cccnc3)N2)cc1 | IC50 (Cytochrome P450 3A4): 41.8 µM; Papp [1]: 17 ×10⁻⁶ cm/s; IC50 (Cytochrome P450 2C9): 67.2 µM; IC50 [3]: > 30 µM; bioavailability [13]: 46%; fraction unbound [6]: 0.11; IC50 [7]: > 30 µM; IC50 [18]: 12 µM; Ratio IC50/EC50 (Homo sapiens): 77; CLint scaled [8]: 62 mL/min/kg; IC50 [10]: 0.089 µM; IC50 (Cytochrome P450 2D6): > 100 µM
14 | 32 | 101 | > 20 | > 20 | 4 | 370 | Nc1nc2c(s1)CC[C@H]2C(=O)Nc1ccc(C[C@@H]2CC[C@H]([C@H](O)c3cccnc3)N2)cc1 | Papp [1]: < 1 ×10⁻⁶ cm/s; bioavailability [13]: 0%; Fu (Plasma): BLD; CLint scaled [8]: 57 mL/min/kg
15 | – | 76 | 4.33 | 2.51 | – | 186000 | O=C(Nc1ccc(C[C@@H]2CC[C@H]([C@H](O)c3ccccc3)N2)cc1)[C@@H]1CCc2sc(-c3ccc(F)cc3)nc21 | –
16 | 34 | 102 | > 20 | > 20 | 2 | 16700 | C[C@@H](C(=O)Nc1ccc(C[C@@H]2CC[C@H]([C@H](O)c3cccnc3)N2)cc1)n1cccn1 | bioavailability [13]: 29%
17 | – | 85 | > 20 | > 20 | – | 830 | CC[C@@H](C(=O)Nc1ccc(C[C@@H]2CC[C@H]([C@H](O)c3ccccc3)N2)cc1)c1csc(N)n1 | –
18 | – | 72 | > 20 | > 20 | – | 130 | Nc1nc2c(s1)CC[C@H]2C(=O)Nc1ccc(C[C@@H]2CC[C@H]([C@H](O)c3ccc(F)cc3)N2)cc1 | IC50 [18]: 5.6 µM
19 | – | 66 | > 20 | > 20 | – | 880 | CCC[C@@H](C(=O)Nc1ccc(C[C@@H]2CC[C@H]([C@H](O)c3ccccc3)N2)cc1)c1csc(N)n1 | –
20 | – | 43 | > 20 | > 20 | – | 12400 | O=C(Nc1ccc(C[C@@H]2CC[C@H]([C@H](O)c3cccnc3)N2)cc1)[C@@H]1CCc2sc(C3CC3)nc21 | –
21 | – | 85 | > 20 | > 20 | – | 670 | C[C@H](C(=O)Nc1ccc(C[C@@H]2CC[C@H]([C@H](O)c3ccccc3)N2)cc1)c1csc(N)n1 | –
22 | 80 | 101 | > 20 | > 20 | 1 | 640 | O=C(Nc1ccc(C[C@@H]2CC[C@H]([C@H](O)c3ccccc3)N2)cc1)[C@@H]1CCc2scnc21 | Papp [1]: 24 ×10⁻⁶ cm/s; bioavailability [13]: 12%; fraction unbound [6]: 0.1; CLint scaled [8]: 68 mL/min/kg
23 | – | 93 | > 20 | 8.45 | – | 150 | Nc1nc2c(s1)CC[C@H]2C(=O)Nc1ccc(C[C@@H]2CC[C@H]([C@H](O)c3cccc(Cl)c3)N2)cc1 | –
24 | – | 15 | 13.3 | 2.47 | – | 8780 | O=C(Nc1ccc(C[C@@H]2CC[C@H]([C@H](O)c3cccnc3)N2)cc1)[C@@H]1CCc2sc(-c3ccc(F)cc3)nc21 | –
